Measurements taken from ChEMBL document CHEMBL2046422, “Structure-activity relationship of nonacidic quinazolinone inhibitors of human microsomal prostaglandin synthase 1 (mPGES 1)” (J Med Chem, 2012).

Key:
[1] = biological target: T1, 5-lipoxygenase/FLAP (Homo sapiens) (UniProt P09917+P20292); test: Inhibition of 5-lipoxygenase/FLAP in calcium ionophore-stimulated human whole blood assessed as residual (+/-)11HETE level at 10 uM preincubated for 15 mins prior to calcium ionophore-stimulation measured after 15 mins by LC-MS/MS analysis; assay type: protein-complex assay
Method in brief: (§1)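 Heparinized human whole blood (500 μL) was preincubated with compound for 15 min at 37 °C. It was then stimulated with 20 μM calcium ionophore A23187 in autologous plasma for 15 min at 37 °C and chilled on ice for 5 min. Plasma was collected by centrifugation at 4 °C. Eicosanoids were recovered by liquid–liquid extraction with deuterated internal standards and quantified by LC-MS/MS (MRM). Levels are relative to vehicle-treated blood.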

[2] = biological target: T2, Prostaglandin E synthase (Homo sapiens) (UniProt O14684); test: Inhibition of mPGES-1 derived from IL1beta and TNFalpha stimulated human HeLa cells microsomal fraction using PGH2 as substrate at 1 uM preincubated for 30 mins prior to substrate addition measured after 1 min by LC-MS/MS analysis relative to control
T2 sequence (whole entry): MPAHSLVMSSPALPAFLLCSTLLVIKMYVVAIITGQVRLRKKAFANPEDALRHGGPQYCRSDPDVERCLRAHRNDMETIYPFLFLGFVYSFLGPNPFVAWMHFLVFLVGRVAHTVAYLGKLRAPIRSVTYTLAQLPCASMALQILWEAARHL
Method in brief: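 Microsomes were pelleted by ultracentrifugation and resuspended in buffer with 2.5 mM GSH; protein was measured by Bradford. PGE₂ was read by LC-MS/MS after solid-phase extraction with deuterated standards; n ≥ 3.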

[3] = biological target: T3, Prostaglandin G/H synthase 2 (Homo sapiens) (UniProt P35354); test: Inhibition of COX2 in LPS-stimulated human whole blood assessed as residual PGE2 level at 100 uM preincubated for 15 mins prior to LPS-stimulation measured after 24 hrs by LC-MS/MS analysis relative to control
T3 sequence (whole entry): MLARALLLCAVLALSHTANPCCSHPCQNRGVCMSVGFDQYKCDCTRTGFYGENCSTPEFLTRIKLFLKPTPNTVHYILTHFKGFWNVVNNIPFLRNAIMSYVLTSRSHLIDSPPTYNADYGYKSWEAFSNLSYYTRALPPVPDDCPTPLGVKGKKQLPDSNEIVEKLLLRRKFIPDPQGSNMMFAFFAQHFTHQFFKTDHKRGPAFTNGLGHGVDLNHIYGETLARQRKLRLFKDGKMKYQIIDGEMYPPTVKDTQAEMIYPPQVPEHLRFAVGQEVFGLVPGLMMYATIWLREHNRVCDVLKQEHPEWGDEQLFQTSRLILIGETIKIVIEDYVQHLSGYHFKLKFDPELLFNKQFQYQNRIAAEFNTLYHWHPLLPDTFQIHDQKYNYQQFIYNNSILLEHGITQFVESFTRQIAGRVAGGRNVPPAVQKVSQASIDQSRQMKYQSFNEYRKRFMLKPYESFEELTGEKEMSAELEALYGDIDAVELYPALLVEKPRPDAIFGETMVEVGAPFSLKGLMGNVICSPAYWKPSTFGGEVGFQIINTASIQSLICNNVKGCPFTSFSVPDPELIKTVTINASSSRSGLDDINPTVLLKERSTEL
Method in brief: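 Human whole blood received compound in DMSO plus acetylsalicylic acid (10 μg/mL) to block COX-1, 15 min at 37 °C. LPS (10 μg/mL final) in autologous plasma was added to induce COX-2/mPGES-1, and blood was incubated 24 h at 37 °C. Samples were chilled on ice 5 min, and plasma prostaglandins were extracted by solid-phase extraction and quantified by LC-MS/MS. Values are relative to vehicle.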

[4] = biological target: T1, 5-lipoxygenase/FLAP (Homo sapiens); test: Inhibition of 5-lipoxygenase/FLAP in calcium ionophore-stimulated human whole blood assessed as residual LTB4 level at 10 uM preincubated for 15 mins prior to calcium ionophore-stimulation measured after 15 mins by LC-MS/MS analysis; assay type: protein-complex assay; method in brief: as §1
[5] = biological target: Prostaglandin G/H synthase 1 (Homo sapiens) (UniProt P23219); test: Inhibition of COX1 in human whole blood assessed as residual TXB2 level at 10 uM after 1 hr by LC-MS/MS analysis relative to control
Chain of Prostaglandin G/H synthase 1 (Homo sapiens) (P23219 whole entry): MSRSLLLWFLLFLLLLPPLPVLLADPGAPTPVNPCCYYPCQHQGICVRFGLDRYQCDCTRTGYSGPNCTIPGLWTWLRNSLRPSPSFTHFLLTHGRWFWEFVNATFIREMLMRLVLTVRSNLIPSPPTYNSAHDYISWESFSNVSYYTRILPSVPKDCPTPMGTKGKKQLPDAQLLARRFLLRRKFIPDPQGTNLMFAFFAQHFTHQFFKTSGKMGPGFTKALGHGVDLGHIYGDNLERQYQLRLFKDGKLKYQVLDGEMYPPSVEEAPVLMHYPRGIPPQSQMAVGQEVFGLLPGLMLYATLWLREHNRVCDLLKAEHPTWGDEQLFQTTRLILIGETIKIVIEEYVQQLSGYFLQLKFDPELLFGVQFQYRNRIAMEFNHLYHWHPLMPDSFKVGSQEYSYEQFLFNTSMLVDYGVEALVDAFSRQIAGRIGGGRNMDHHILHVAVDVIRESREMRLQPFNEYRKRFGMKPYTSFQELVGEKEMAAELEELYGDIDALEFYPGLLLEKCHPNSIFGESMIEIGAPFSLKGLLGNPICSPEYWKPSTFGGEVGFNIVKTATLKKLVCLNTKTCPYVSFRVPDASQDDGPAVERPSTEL
Method in brief: (§2)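 Human venous blood was drawn without additives, and compound was added. Samples clotted at 37 °C for 1 h; negative controls were chilled on ice at once. After 5 min on ice, plasma was separated at 4 °C. It was mixed with H₃PO₄, EDTA, BHT and deuterated internal standards, then put through solid-phase extraction. TXB₂ and PGD₂ were measured by LC-MS/MS, relative to vehicle-treated blood.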

[6] = biological target: T4, Prostaglandin G/H synthase 1 (Ovis aries) (UniProt P05979); test: Inhibition of ovine COX1-mediated PGE2 synthesis using PGH2 as substrate at 1 uM by LC-MS/MS analysis relative to control
T4 sequence (whole entry): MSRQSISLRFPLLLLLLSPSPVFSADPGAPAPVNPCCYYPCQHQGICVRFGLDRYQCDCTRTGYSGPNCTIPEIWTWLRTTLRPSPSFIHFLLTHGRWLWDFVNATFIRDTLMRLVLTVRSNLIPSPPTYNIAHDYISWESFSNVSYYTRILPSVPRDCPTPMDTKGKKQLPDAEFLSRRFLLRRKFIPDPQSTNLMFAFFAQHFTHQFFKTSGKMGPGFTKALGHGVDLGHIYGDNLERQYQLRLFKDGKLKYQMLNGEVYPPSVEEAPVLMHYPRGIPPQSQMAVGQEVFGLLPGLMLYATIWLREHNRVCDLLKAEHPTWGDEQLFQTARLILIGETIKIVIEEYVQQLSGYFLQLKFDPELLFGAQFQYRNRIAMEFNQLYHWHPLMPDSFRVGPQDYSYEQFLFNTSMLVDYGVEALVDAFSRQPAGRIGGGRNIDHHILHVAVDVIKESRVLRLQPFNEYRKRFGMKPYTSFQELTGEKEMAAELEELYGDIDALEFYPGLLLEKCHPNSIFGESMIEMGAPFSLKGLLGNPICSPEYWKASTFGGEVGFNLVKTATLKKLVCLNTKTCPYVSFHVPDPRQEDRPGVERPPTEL
Method in brief: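 Direct enzyme test with a COX inhibitor screening kit, run per the kit protocol: COX-1 was ovine, COX-2 human recombinant. […] Prostaglandins were quantified by LC-MS/MS after solid-phase extraction. Mean of n ≥ 3.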

[7] = biological target: Prostaglandin G/H synthase 1 (Homo sapiens) (UniProt P23219); test: Inhibition of COX1 in human whole blood assessed as residual PGD2 level at 10 uM after 1 hr by LC-MS/MS analysis relative to control; method in brief: as §2
[8] = biological target: T1, 5-lipoxygenase/FLAP (Homo sapiens); test: Inhibition of 5-lipoxygenase/FLAP in calcium ionophore-stimulated human whole blood assessed as residual 12(s)HETE level at 10 uM preincubated for 15 mins prior to calcium ionophore-stimulation measured after 15 mins by LC-MS/MS analysis; assay type: protein-complex assay; method in brief: as §1
[9] = biological target: T1, 5-lipoxygenase/FLAP (Homo sapiens); test: Inhibition of 5-lipoxygenase/FLAP in calcium ionophore-stimulated human whole blood assessed as 5(s)HETE level at 10 uM preincubated for 15 mins prior to calcium ionophore-stimulation measured after 15 mins by LC-MS/MS analysis; assay type: protein-complex assay; set-up: scale not given: the % may be the effect or the level left; method in brief: as §1

SMILES | Activity [1] [%] | inhibition [2] [%] | Activity [3] [%] | Activity [4] [%] | Activity [5] [%] | inhibition [6] [%] | Activity [7] [%] | Activity [8] [%] | Activity [9] [%]
CCCc1nc2ccc(NC(=O)c3ccccc3Cl)cc2c(=O)n1Cc1ccc(-c2ccc(Cl)cc2)cc1 | 85.2 | 68.8 | 174 | 151 | 97.3 | 2.6 | 96.1 | 93.2 | 157
CCCc1nc2ccc(NC(=O)c3c(F)cccc3Cl)cc2c(=O)n1Cc1cccc(Cl)c1 | 123 | 75.6 | 54.7 | 94.1 | 84.4 | < 0 | 89.4 | 123 | 92.1
CCCc1nc2ccc(NC(=O)c3ccccc3Cl)cc2c(=O)n1Cc1cccc(Cl)c1 | 71.6 | 86.3 | 37.4 | 93.7 | 90.4 | < 0 | 86.5 | 92.8 | 92
CCCc1nc2ccc(NC(=O)c3ccccc3Cl)cc2c(=O)n1Cc1ccc(-c2cccc(Cl)c2)cc1 | 76.8 | 66.7 | 51.2 | 83 | 90 | < 0 | 98.5 | 80 | 79
CCCc1nc2ccc(NC(=O)c3ccccc3Cl)cc2c(=O)n1Cc1ccc(-c2cccc(OC)c2)cc1 | 77 | 71.5 | 50 | 70.9 | 89 | 20.1 | 91.7 | 85.5 | 67.8
CCCc1nc2ccc(NC(=O)c3ccccc3C)cc2c(=O)n1Cc1cccc(Cl)c1 | 86.5 | 63.1 | 53 | 72.7 | 81.9 | < 0 | 128 | 88.9 | 74.4
CCCc1nc2ccc(NC(=O)c3ccccc3Cl)cc2c(=O)n1Cc1ccc(-c2ccccc2)cc1 | 84.8 | 74.2 | 52.1 | 71.9 | 86.4 | 8.4 | 84.9 | 110 | 74.8
